In ChEMBL document CHEMBL1128703, “Chromophore-modified antitumor anthracenediones: synthesis, DNA binding, and cytotoxic activity of 1,4-bis[(aminoalkyl)amino]benzo[g]-phthalazine-5,10-diones” (J Med Chem, 1995):

Legend:
LoVo [1] = assay: (§1) Inhibitory activity against human colon adenocarcinoma cell line LoVo/Dx.; type: functional, cell-based
In short: (§2)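 LoVo and doxorubicin-resistant LoVo/Dx grown in Ham's F12 with 10% FCS, glutamine, BME vitamins, HEPES, pen/strep; 37 °C, CO2, mycoplasma-checked by DAPI. Seeded 2.5 × 10^4 cells/mL, preincubated 24 h, then drug exposure 144 h. MTT read-out at 570 nm; IC50 (μg/mL) as concentration inhibiting growth by 50%, at least three runs averaged.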

Nucleic Acid [2] = assay: dichroism data for visible band in the compound to DNA in ETN.; type: nucleic-acid assay; details: Bos taurus
In short: (§3)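 Dichroism in Tris-EDTA-NaCl buffer, ionic strength 0.1, pH 7.0, 25 °C. CD given as Δε from ellipticity, path length and molar concentration. Linear dichroism with DNA oriented in rotating quartz cell at 600-800 rpm, four accumulations; ligand orientation angle derived from ligand/DNA reduced LD ratio, taking bases at 90°.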

HT-1080 [3] = assay: Inhibitory activity against human tumor cell line HT1080.; type: functional, cell-based
In short: (§4)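 Fibrosarcoma HT-1080, colon HT-29, breast MCF-7 and melanoma A-375 adapted to complete RPMI 1640; seeded 2.5 × 10^4 cells/mL, preincubated 24 h, exposed to drug 144 h. MTT assay, formazan dissolved in DMSO, absorbance per well read; IC50 (M) taken as concentration giving 50% growth inhibition.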

HT-29 [4] = assay: Inhibitory activity against human tumor cell line HT-29.; type: functional, cell-based; in short: as §4
Nucleic Acid [5] = assay: Ki value was measured for the binding of compound to DNA in ETN.; type: nucleic-acid assay, Bos taurus
In short: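 UV-vis titration: DNA added to ligand at fixed concentration in 10 mM Tris, 2 mM EDTA, NaCl to ionic strength 0.15 M, pH 7.0, 25 °C. Bound/free ligand from absorbance at wavelength of largest change (isosbestic points present); intrinsic constant and site size fitted by least squares to the neighbour-exclusion equation.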

MCF7 = assay: Inhibitory activity against human tumor cell line MCF-7 breast adenocarcinoma.; type: functional, cell-based; in short: as §4
LoVo [6] = assay: Inhibitory activity against human colon adenocarcinoma cell line LoVo.; type: functional, cell-based; in short: as §2
LoVo [7] = assay: (§5) Resistance index as the ratio of IC50 value against LoVo/Dx to that of LoVo cell lines.; type: functional, Homo sapiens
In short: (§6)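 LoVo and LoVo/Dx, each seeded 2.5 × 10^4 cells/mL, preincubated 24 h, exposed to drug 144 h; MTT formazan read at 570 nm. Resistance index = IC50 in LoVo/Dx divided by IC50 in LoVo.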

HT-1080 [8] = assay: inhibit the cellular growth by 50% was determined against human tumor cell line HT1080.; type: functional, cell-based; in short: as §4
HT-29 [9] = assay: as §1; type: functional, cell-based; details: in the assay text read “HT-29” for “LoVo/Dx”
[10] = as §5; type: functional; in short: as §6
A-375 = assay: Inhibitory activity against human tumor cell line […] melanoma.; type: functional, cell-based; in short: as §4
HT-1080 [11] = assay: Inhibitory activity against human tumor cell line HT1080; type: functional, cell-based; in short: as §4
Nucleic Acid [12] = assay: dichroism data for visible band in the compound to calf thymus DNA in ETN.; type: nucleic-acid assay; details: Bos taurus; in short: as §3
HT-29 [13] = assay: Inhibitory activity against human tumor cell line HT-29; type: functional, cell-based; in short: as §4

| SMILES | IC50 (LoVo [1]) [nM] | IC50 (LoVo [6]) [nM] | RI [10] | also measured |
| --- | --- | --- | --- | --- |
| Cl.O=C1c2ccccc2C(=O)c2c(NCCNCCO)nnc(NCCNCCO)c21 | 39000 | 2700 | – | LD (Nucleic Acid [2]): -0.13; IC50 (HT-1080 [3]): 1300 nM; IC50 (HT-29 [4]): 410 nM; Ki (Nucleic Acid [5]): 47000 M⁻¹; IC50 (MCF7): 720 nM; RI (LoVo [7]): 14.4 |
| CN(C)CCNc1nnc(N)c2c1C(=O)c1ccccc1C2=O | – | – | – | IC50 (HT-1080 [8]): 34 nM; IC50 (HT-29 [9]): 6.5 nM |
| O=C1c2ccccc2C(=O)c2c(NCc3ccccc3)nnc(NCc3ccccc3)c21 | 1300 | 1400 | 0.9 | – |
| COc1cccc2c1C(=O)c1c(O)c3c(c(O)c1C2=O)C[C@@](O)(C(=O)CO)C[C@@H]3O[C@H]1C[C@H](N)[C@H](O)[C@H](C)O1 [DOXORUBICIN] | 6000 | 43 | 139.5 | – |
| Cl.O=C1c2ccccc2C(=O)c2c(NCCCO)nnc(NCCCO)c21 | < 2000 | 76 | <26 | – |
| O=C1c2ccccc2C(=O)c2c(NCCN3CCCCC3)nnc(NCCN3CCCCC3)c21 | 1200 | 260 | 4.6 | – |
| OCCCNc1nnc(NCCCO)c2cc3ccccc3cc12 | 36000 | > 9600 | >3.7 | – |
| CN(C)CCNc1nnc(NCCN(C)C)c2c1C(=O)c1ccccc1C2=O.Cl | 440 | 73 | 6 | IC50 (HT-1080 [3]): 46 nM; IC50 (HT-29 [4]): 9.4 nM; IC50 (MCF7): 0.95 nM; IC50 (A-375): 33 nM |
| OCCNCCNc1nnc(NCCNCCO)c2cc3ccccc3cc12 | > 260000 | > 8100 | – | – |
| O=C1c2c(O)ccc(O)c2C(=O)c2c(NCCNCCO)ccc(NCCNCCO)c21 [MITOXANTRONE] | 530 | 9.7 | 54.6 | IC50 (HT-1080 [3]): 66 nM; IC50 (HT-29 [4]): 17 nM; IC50 (MCF7): 20 nM; IC50 (A-375): 26 nM |
| Cl.Nc1nnc(NCCNCCO)c2c1C(=O)c1ccccc1C2=O | – | – | – | Ki (Nucleic Acid [5]): 45000 M⁻¹; IC50 (MCF7): 47 nM; IC50 (HT-1080 [11]): 8.3 nM; IC50 (A-375): 0.47 nM; LD (Nucleic Acid [12]): -0.13; IC50 (HT-29 [13]): 5.2 nM |
| CCN(CC)CCNc1nnc(NCCN(CC)CC)c2c1C(=O)c1ccccc1C2=O | 1700 | 180 | 9.4 | – |
| O=C1c2ccccc2C(=O)c2c(NCCNCCO)ccc(NCCNCCO)c21 [AMETANTRONE] | 92000 | 580 | – | LD (Nucleic Acid [2]): -0.13; Ki (Nucleic Acid [5]): 340000 M⁻¹; RI (LoVo [7]): 158.6 |
| CN(C)CCCNc1nnc(NCCCN(C)C)c2c1C(=O)c1ccccc1C2=O | 1000 | 49 | 20.4 | – |
